In ChEMBL document CHEMBL1121715, “New antiarrhythmic agents. 4. 1'-(Aminoalkyl)-1,2,3,4-tetrahydronaphthalene-1-spiro-3'-pyrrolidine-2',5'-dione derivatives” (J Med Chem, 1981):

Key:
[1] = Total body clearance was measured at given dose; assay type: ADME
How it was run: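 Blood levels came from the iv-infused dogs, measured by GC-FID after methylene chloride extraction and heptafluorobutyryl derivatization with an internal standard. Total body clearance was total dose divided by the blood-level AUC (zero to infinity); volume of distribution was clearance divided by the elimination rate constant.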

[2] = Volume of distribution was measured at given dose of 227 uM/kg; assay type: ADME, organism-based; settings: in vivo
How it was run: (§1)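 In dogs given iv infusions, blood samples were alkaline-extracted (pH 10.3) into methylene chloride and derivatized with heptafluorobutyrylimidazole. Concentrations were measured by GC-FID against an internal standard using standard curves. Clearance was total dose ÷ blood-level AUC (zero to infinity), and volume of distribution was clearance ÷ elimination rate constant.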

Canis familiaris [3] = species on record: Canis familiaris; assay: Nature of toxicity was expressed; A-V convulsion; assay type: organism-based, Canis lupus familiaris; settings: dog, in vivo
How it was run: (§2)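 Adult female dogs (6.7–14.5 kg) had two-stage ligation of the left anterior descending coronary artery the day before testing. After control ventricular rate, % ectopic beats and mean arterial pressure were recorded, the drug (HCl salt, isotonic solution) was infused iv without anesthesia at 0.1, 0.5 or 1.0 (mg/kg)/min, mostly 0.5. Infusion continued until the arrhythmia was abolished or cardiovascular/CNS toxicity appeared. Cumulative dose is given in mmol/kg; toxicity included convulsion and P-R prolongation ≥25%.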

Canis familiaris [4] = species on record: Canis familiaris; assay: The dose at which toxicity was measured; 0.065; 0.0182; assay type: organism-based, Canis lupus familiaris; settings: dog, in vivo; how it was run: as §2
Canis familiaris [5] = assay: Blood level was measured in anesthetized dog at 0.053 dose; assay type: functional, Canis lupus familiaris
Canis familiaris [6] = assay: Blood level was measured in anesthetized dog at 0.058 dose; assay type: functional, Canis lupus familiaris
Canis familiaris [7] = species on record: Canis familiaris; assay: Toxicity of blood level was measured; assay type: organism-based, Canis lupus familiaris; settings: dog, in vivo
How it was run: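 In coronary-ligated conscious dogs under iv infusion, blood was sampled at toxicity. Drug was extracted with methylene chloride at pH 10.3 (ammonium citrate/ammonia) with another analogue as internal standard, then derivatized with heptafluorobutyrylimidazole. Assay was GC-FID on 3% JXR, quantified from drug/internal standard peak-height ratio against standard curves; results in μmol/mL.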

Canis familiaris [8] = assay: Blood level was measured in anesthetized dog at 0.015 dose; assay type: functional, Canis lupus familiaris
Canis familiaris [9] = assay: Blood level was measured in anesthetized dog at 0.018 dose; assay type: functional, Canis lupus familiaris
Canis familiaris [10] = assay: Blood level was measured in anesthetized dog at 0.023 dose; assay type: functional, Canis lupus familiaris
Canis familiaris [11] = assay: Blood level was measured in anesthetized dog at 0.038 dose; assay type: functional, Canis lupus familiaris
Canis familiaris [12] = assay: % ectopic beats was measured in anesthetized dog at 0.015 dose; assay type: functional, Canis lupus familiaris, Heart; settings: in the assay text read “unanesthetized” for “anesthetized”
How it was run: (§3)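 Adult female dogs (6.7–14.5 kg) had the left anterior descending coronary artery ligated in two stages the day before testing. Dogs were unanesthetized. Ectopic beats (% of ventricular rate) and mean arterial pressure were read at maximal antiarrhythmic effect against the cumulative dose.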

Canis familiaris [13] = assay: % ectopic beats was measured in anesthetized dog at 0.018 dose; assay type: functional, Canis lupus familiaris, Heart; settings: in the assay text read “unanesthetized” for “anesthetized”; how it was run: as §3
Canis familiaris [14] = assay: % ectopic beats was measured in anesthetized dog at 0.023 dose; assay type: functional, Canis lupus familiaris, Heart; settings: in the assay text read “unanesthetized” for “anesthetized”; how it was run: as §3
Canis familiaris [15] = assay: % ectopic beats was measured in anesthetized dog at 0.038 dose; assay type: functional, Canis lupus familiaris, Heart; settings: in the assay text read “unanesthetized” for “anesthetized”; how it was run: as §3
Canis familiaris [16] = assay: % ectopic beats was measured in anesthetized dog at 0.053 dose; assay type: functional, Canis lupus familiaris, Heart; settings: in the assay text read “unanesthetized” for “anesthetized”; how it was run: as §3
Canis familiaris [17] = species on record: Canis familiaris; assay: The Maximum dose of the Compound; assay type: functional, Canis lupus familiaris; how it was run: as §2
Canis familiaris [18] = species on record: Canis familiaris; assay: The Maximum dose of the compound; assay type: functional, Canis lupus familiaris; how it was run: as §2
Canis familiaris [19] = assay: MABP value was measured in anesthetized dog at 0.015 dose; assay type: functional, Canis lupus familiaris; settings: in the assay text read “unanesthetized dog” for “anesthetized dog”; how it was run: as §3
Canis familiaris [20] = assay: MABP value was measured in anesthetized dog at 0.018 dose; assay type: functional, Canis lupus familiaris; settings: in the assay text read “unanesthetized dog” for “anesthetized dog”; how it was run: as §3
Canis familiaris [21] = assay: MABP value was measured in anesthetized dog at 0.023 dose; assay type: functional, Canis lupus familiaris; settings: in the assay text read “unanesthetized dog” for “anesthetized dog”; how it was run: as §3
Canis familiaris [22] = assay: MABP value was measured in anesthetized dog at 0.038dose; assay type: functional, Canis lupus familiaris; settings: in the assay text read “unanesthetized dog” for “anesthetized dog”; how it was run: as §2
Canis familiaris [23] = assay: MABP value was measured in anesthetized dog at 0.053 dose; assay type: functional, Canis lupus familiaris; settings: in the assay text read “unanesthetized dog” for “anesthetized dog”; how it was run: as §2
Canis familiaris [24] = assay: MABP value was measured in anesthetized dog at 0.058 dose; assay type: functional, Canis lupus familiaris; settings: in the assay text read “unanesthetized dog” for “anesthetized dog”; how it was run: as §2
Canis familiaris [25] = assay: Ventricular rate was measured in anesthetized dog at 0.015 dose; assay type: functional, Canis lupus familiaris, Heart; settings: in the assay text read “unanesthetized dog” for “anesthetized dog”; how it was run: as §2
Canis familiaris [26] = assay: Ventricular rate was measured in anesthetized dog at 0.018 dose; assay type: functional, Canis lupus familiaris, Heart; settings: in the assay text read “unanesthetized dog” for “anesthetized dog”; how it was run: as §2
Canis familiaris [27] = assay: Ventricular rate was measured in anesthetized dog at 0.038 dose; assay type: functional, Canis lupus familiaris, Heart; settings: in the assay text read “unanesthetized dog” for “anesthetized dog”; how it was run: as §2
Canis familiaris [28] = assay: Ventricular rate was measured in anesthetized dog at 0.053 dose; assay type: functional, Canis lupus familiaris, Heart; settings: in the assay text read “unanesthetized dog” for “anesthetized dog”; how it was run: as §2
Canis familiaris [29] = assay: Ventricular rate was measured in anesthetized dog at 0.058 dose; assay type: functional, Canis lupus familiaris, Heart; settings: in the assay text read “unanesthetized” for “anesthetized”
How it was run: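 Adult female dogs (6.7–14.5 kg) had ventricular arrhythmias from two-stage ligation of the left anterior descending coronary artery the day before. Ventricular rate (bpm) was read at maximal antiarrhythmic effect against cumulative dose.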

Canis familiaris [30] = assay: Ventricular rate was measured in anesthetized dog at 0.023 dose; assay type: functional, Canis lupus familiaris, Heart; settings: in the assay text read “unanesthetized” for “anesthetized”; how it was run: as §2
Mus musculus [31] = species on record: Mus musculus; assay: Percentage toxicity measured as ataxia.; assay type: organism-based; settings: in vivo
How it was run: (§4)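 Mice (groups of 10) were dosed sc with drug in 0.9% saline and watched for 20 min for overt toxicity (ataxia, convulsions, loss of righting reflex, death) before chloroform exposure.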

[32] = Percentage toxicity measured as death of mice.; assay type: organism-based; design: concentration or dose not given beside the values; settings: mouse, in vivo; read-out: Death
Mus musculus [33] = species on record: Mus musculus; assay: Percentage toxicity measured as loss of righting reflex.; assay type: organism-based; settings: in vivo; how it was run: as §4
Mus musculus [34] = assay: Protection against chloroform induced arrhythmias was measured in mice after sc administration at given dose; assay type: functional
How it was run: (§5)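 Groups of 10 unanesthetized mice got sc injection of drug in 0.9% saline. After 20 min observation they were placed one by one in chloroform-vapor-saturated air. When breathing stopped, the thorax was opened and the heart inspected by eye; coordinated ventricular contractions counted as protected.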

Mus musculus [35] = assay: Protection against chloroform induced arrhythmias in mice after subcutaneous administration at 100 mg/kg dose.; assay type: functional; how it was run: as §5
[36] = Volume of distribution was measured at given dose of 83 umol/kg; assay type: ADME, organism-based; settings: in vivo; how it was run: as §1
Mus musculus [37] = species on record: Mus musculus; assay: Percentage toxicity measured as convulsions.; assay type: organism-based; settings: in vivo; how it was run: as §4
[38] = Maximal concentration in dogs after intravenous administration; settings: dog, in vivo
Canis familiaris [39] = assay: as above; settings: dog, in vivo
Canis familiaris [40] = assay: % ectopic beats was measured in unanesthetized dog at 0.058 dose

CN(C)CCCCN1C(=O)CC2(CCCc3ccc(O)cc32)C1=O (stereo unspecified)
ClB [1]: 17.5 mL/min/kg | clearance ([1]; ClB): 31.6 mL/min/kg | Vd [2]: 3.35 L/kg | Nature (Canis familiaris [3]): A-V convulsion | Dose (Canis familiaris [4]): A-V convulsion | Blood level (Canis familiaris [5]): 0.028 uM ml-1 | Blood level (Canis familiaris [6]): 0.017 uM ml-1 | Blood level (Canis familiaris [7]): 12 µM | Blood level (Canis familiaris [8]): 0.024 uM ml-1 | Blood level (Canis familiaris [9]): 0.022 uM ml-1 | Blood level (Canis familiaris [10]): 0.02 uM ml-1 | Blood level (Canis familiaris [11]): 0.023 uM ml-1 | Etopic beats (Canis familiaris [12]): 0% | Etopic beats (Canis familiaris [13]): 1% | Etopic beats (Canis familiaris [14]): 93% | Etopic beats (Canis familiaris [15]): 0% | Etopic beats (Canis familiaris [16]): 3% | Dose (Canis familiaris [17]): 83 µM/kg | Dose (Canis familiaris [18]): 227 µM/kg | MABP (Canis familiaris [19]): 85 mmHg | MABP (Canis familiaris [20]): 120 mmHg | MABP (Canis familiaris [21]): 110 mmHg | MABP (Canis familiaris [22]): 105 mmHg | MABP (Canis familiaris [23]): 135 mmHg | MABP (Canis familiaris [24]): 95 mmHg | Ventricular rate (Canis familiaris [25]): 165 beats min-1 | Ventricular rate (Canis familiaris [26]): 150 beats min-1 | Ventricular rate (Canis familiaris [27]): 171 beats min-1 | Ventricular rate (Canis familiaris [28]): 183 beats min-1 | Ventricular rate (Canis familiaris [29]): 171 beats min-1 | Ventricular rate (Canis familiaris [30]): 138 beats min-1 | Ataxia (Mus musculus [31]): 0% | mortality [32]: 0% | Loss of righting reflex (Mus musculus [33]): 0% | ED50 (Mus musculus [34]): 160 µmol/kg | Protection (Mus musculus [35]): 100% | Vd [36]: 3.02 L/kg | Convulsion (Mus musculus [37]): 0% | Cmax [38]: 37 µM | Cmax (Canis familiaris [39]): 30 µM | Ectopic beats (Canis familiaris [40]): 4%
